Test results as given in ChEMBL document CHEMBL3244004, “Potential antitumor agents. 27. Quantitative structure--antileukemic (L1210) activity relationships for the omega-[4-(9-acridinylamino)phenyl]alkanoic acids” (J Med Chem, 1978).
The source made the active and inactive calls. The calls are words filed in the database; no cut-off is given here.

Experiments:
[1] = Logarithmic function of the retardation factor value of compound by reverse phase chromatography analysis; assay type: physicochemical
Procedure, shortened: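 Lipophilic-hydrophilic balance read by reversed-phase TLC, using a system described in an earlier report. R_m is calculated as log(1/R_f − 1). Each quoted figure is the mean of at least three determinations.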

Mus musculus = experiment: Toxicity in ip dosed C3H/DBA2F1 hybrid mouse allografted with mouse L1210 cells administered for 5 days measured up to 8 days; assay type: organism-based; details: in vivo
Procedure, shortened: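 C3H/DBA2 F1 hybrid mice (18.5–22.5 g) bearing ip 10^5 L1210 cells were dosed ip once daily for 5 days, starting 24 h after inoculation, at 0.2 mL per dose. Doses were spaced 0.05 log units apart. Deaths before day 8 were taken as drug toxicity, and the dose lethal to 10% of animals (LD10) was derived.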

L1210 = experiment: Antitumor activity against mouse L1210 cells allografted in C3H/DBA2F1 hybrid mouse assessed as maximum increase of host life span administered as ip for 5 days relative to control; assay type: functional
Procedure, shortened: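 Mice (C3H/DBA2 F1 hybrid, 18.5–22.5 g; six per dose level) were inoculated ip with 10^5 L1210 cells. Ip treatment ran once daily on days 1–5, starting 24 h after inoculation, in 0.2 mL per dose. Doses were spaced 0.09 log units apart. ILS = T/C% − 100, significant if above 25%. Significant ILS values were regressed on log dose, and ILSmax was read at the LD10.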

| SMILES | Rm [1] | LD10 (Mus musculus) [mg/kg] | ILSmax (L1210) | log(ILSmax) (L1210) |
| --- | --- | --- | --- | --- |
| CNc1ccc2c(Nc3ccc(NS(C)(=O)=O)cc3)c3ccccc3nc2c1.Cl | -0.01 | 7 | 103% | 2.01 |
| NS(=O)(=O)c1ccc(Nc2c3ccccc3nc3ccccc23)cc1 | -0.57 | > 500 | inactive |  |
| CC(=O)Nc1ccc2c(Nc3ccc(NS(C)(=O)=O)cc3)c3ccccc3nc2c1 | -0.12 | 19 | 145% |  |
| O=C(O)c1ccc(Nc2c3ccccc3nc3ccccc23)cc1 | 0.27 | 72 | 130% | 2.11 |
| Cl.O=S(=O)(Cc1ccc(Nc2c3ccccc3nc3ccccc23)cc1)Nc1ccccn1 | -0.04 | 370 | 99% | 2 |
| Cl.O=C(O)CCCc1ccc(Nc2c3ccccc3nc3ccccc23)cc1 | 0.59 | 190 | 213% | 2.33 |
| Cc1cccc2c(Nc3ccc(CCC(=O)O)cc3)c3ccccc3nc12 | 0.46 | 32 | 124% | 2.09 |
| NC(=O)CCCc1ccc(Nc2c3ccccc3nc3ccccc23)cc1 | 0.09 | 85 | 122% | 2.09 |
| CCCS(=O)(=O)Nc1ccc(Nc2c3ccccc3nc3ccccc23)cc1 | 0.43 | 350 | 82% |  |
| CS(=O)(=O)O.NC(=O)CCCCc1ccc(Nc2c3ccccc3nc3ccccc23)cc1 | 0.25 | 110 | 82% | 1.91 |
| CCS(=O)(=O)Nc1ccc(Nc2c3ccccc3nc3cc(NC(C)=O)ccc23)cc1 | 0.1 | 28 | 115% | 2.06 |
| CCc1cccc2c(Nc3ccc(CCC(=O)O)cc3)c3ccccc3nc12.Cl | 0.66 | 200 | 130% | 2.11 |
| O=C(O)CCCCc1ccc(Nc2c3ccccc3nc3ccccc23)cc1 | 0.64 | 125 | 187% | 2.27 |
| CCCS(=O)(=O)Nc1ccc(Nc2c3ccccc3nc3cc(NC(C)=O)ccc23)cc1 | 0.3 | 33 | 115% | 2.06 |
| CS(=O)(=O)Nc1ccc(Nc2c3ccccc3nc3ccccc23)cc1 | 0 | 66 | 131% |  |
| CCCCCS(=O)(=O)Nc1ccc(Nc2c3ccccc3nc3cc(NC(C)=O)ccc23)cc1 | 0.59 | 40 | 61% | 1.78 |
| CN(C)C(=O)CCCc1ccc(Nc2c3ccccc3nc3ccccc23)cc1.Cl | 0.68 | 52 |  | <1.3 |
| CC(=O)Nc1ccc2c(Nc3ccc(CCCCCC(=O)O)cc3)c3ccccc3nc2c1.Cl | 0.54 | > 500 | inactive |  |
| NS(=O)(=O)CCc1ccc(Nc2c3ccccc3nc3ccccc23)cc1 | -0.2 | 80 | 68% | 1.83 |
| Cl.NS(=O)(=O)Cc1ccc(Nc2c3ccccc3nc3ccccc23)cc1 | -0.36 | 62 | 53% | 1.72 |
| CNc1ccc2c(Nc3ccc(OCCCC(=O)O)cc3)c3ccccc3nc2c1.Cl | 0.61 | > 500 | 30% | >1.48 |
| CC(=O)Nc1ccc2c(Nc3ccc(C(=O)O)cc3)c3ccccc3nc2c1.Cl | 0.15 | > 500 | inactive |  |
| CS(=O)(=O)O.NC(=O)Cc1ccc(Nc2c3ccccc3nc3ccccc23)cc1 | -0.33 | 55 | 64% | 1.81 |
| NC(=O)c1ccc(Nc2c3ccccc3nc3ccccc23)cc1 | -0.25 | 182 |  | <1.3 |

| SMILES | Rm [1] | LD10 (Mus musculus) [mg/kg] | ILSmax (L1210) | log(ILSmax) (L1210) |
| --- | --- | --- | --- | --- |
| Cc1cccc2c(Nc3ccc(CC(=O)O)cc3)c3ccccc3nc12 | 0.3 | 95 | 80% | 1.9 |
| Cl.O=C(O)CCCCCc1ccc(Nc2c3ccccc3nc3ccccc23)cc1 | 0.75 | 150 | 200% | 2.3 |
| NC(=O)CCCCCCc1ccc(Nc2c3ccccc3nc3ccccc23)cc1 | 0.58 | 110 | 71% | 1.85 |
| CS(=O)(=O)O.NC(=O)CCCCCCCCc1ccc(Nc2c3ccccc3nc3ccccc23)cc1 | 0.77 | 60 | 25% | 1.4 |
| Cl.O=C(O)CCCCCCCc1ccc(Nc2c3ccccc3nc3ccccc23)cc1 | 0.82 | 95 | 75% | 1.88 |
| O=C(O)CCCCCCc1ccc(Nc2c3ccccc3nc3ccccc23)cc1 | 0.79 | 90 | 74% | 1.87 |
| Cl.O=C(O)CCCCCCCCc1ccc(Nc2c3ccccc3nc3ccccc23)cc1 | 0.85 | 100 | 72% | 1.86 |
| O=C(O)Cc1ccc(Nc2c3ccccc3nc3ccccc23)cc1 | 0.23 | 450 | 22% | 1.34 |
| CNc1ccc2c(Nc3ccc(CCCC(=O)O)cc3)c3ccccc3nc2c1.Cl | 0.67 | 400 | 35% | 1.54 |
| CCCCCS(=O)(=O)Nc1ccc(Nc2c3ccccc3nc3ccccc23)cc1.Cl | 0.66 | 70 | 55% |  |
| CCC(=O)Nc1ccc2c(Nc3ccc(NS(C)(=O)=O)cc3)c3ccccc3nc2c1 | 0.15 | 55 | 119% | 2.08 |
| CCCCCCS(=O)(=O)Nc1ccc(Nc2c3ccccc3nc3ccccc23)cc1.Cl | 0.75 | 120 | 35% |  |
| Cl.O=C(O)CCc1ccc(Nc2c3ccccc3nc3ccccc23)cc1 | 0.44 | 125 | 163% | 2.21 |
| CCCCCCS(=O)(=O)Nc1ccc(Nc2c3ccccc3nc3cc(NC(C)=O)ccc23)cc1 | 0.7 | 21 | 43% | 1.63 |
| CS(=O)(=O)O.NC(=O)CCCCCCCc1ccc(Nc2c3ccccc3nc3ccccc23)cc1 | 0.68 | 120 | 53% | 1.72 |
| NC(=O)CCc1ccc(Nc2c3ccccc3nc3ccccc23)cc1 | -0.17 | 75 | 84% | 1.92 |
| Cl.O=C(O)CCCCCCCCCc1ccc(Nc2c3ccccc3nc3ccccc23)cc1 | 0.86 | 75 | 75% | 1.88 |
| CCc1cccc2c(Nc3ccc(CC(=O)O)cc3)c3ccccc3nc12 | 0.52 | 200 | 200% | 2.3 |
| CCCCS(=O)(=O)Nc1ccc(Nc2c3ccccc3nc3cc(NC(C)=O)ccc23)cc1 | 0.46 | 39 | 84% | 1.92 |
| CC(=O)Nc1ccc2c(=Nc3ccc(CCC(=O)O)cc3)c3ccccc3[nH]c2c1.Cl | 0.27 | 145 |  | <1.3 |
| CS(=O)(=O)O.NC(=O)CCCCCc1ccc(Nc2c3ccccc3nc3ccccc23)cc1 | 0.41 | 125 | 97% | 1.99 |
| CNc1ccc2c(Nc3ccc(NS(C)(=O)=O)cc3OC)c3ccccc3nc2c1.Cl | 0.17 | 1.3 | 94% | 1.97 |
| CCS(=O)(=O)Nc1ccc(Nc2c3ccccc3nc3ccccc23)cc1 | 0.25 | 330 | 98% |  |
| CCCCS(=O)(=O)Nc1ccc(Nc2c3ccccc3nc3ccccc23)cc1 | 0.56 | 350 | 66% |  |
